The values below come from ChEMBL document CHEMBL3861962 (Eur J Med Chem, 2016).

By IC50 is commonly meant the point on the concentration scale where inhibition reaches its midpoint. In general, inhibition refers to the change of the read-out against control, counted positive when it falls.

Bounds are passed on as bounds.

Data set [1] in a line: Cytotoxicity against CHOK1 cells assessed as decrease in cell viability after 24 hrs by MTT assay. It is filed as toxicity, cell-based, Cricetulus griseus. To be noted: Chinese hamster, CHO-K1 cells. The method, boiled down:
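CHO-k1 cells grown in phenol-red-free DMEM/F-12 with 10% FBS, seeded at 20,000 cells/well and allowed to attach overnight. Exposure was 24 h to 0.1–200 μM, with DMSO as vehicle control. MTT at 1 mg/mL for 3 h at 37 °C, formazan dissolved in DMSO, absorbance read at 570 nm. Data given as % OD of vehicle control; IC50 taken from dose–response curve fits.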
For orientation: Tetrazolium dyes change colour on reduction, which living cells bring about.

The target in data set [2] is T1, Endothelin receptor type B (Homo sapiens) (UniProt P24530).
T1 sequence (whole entry): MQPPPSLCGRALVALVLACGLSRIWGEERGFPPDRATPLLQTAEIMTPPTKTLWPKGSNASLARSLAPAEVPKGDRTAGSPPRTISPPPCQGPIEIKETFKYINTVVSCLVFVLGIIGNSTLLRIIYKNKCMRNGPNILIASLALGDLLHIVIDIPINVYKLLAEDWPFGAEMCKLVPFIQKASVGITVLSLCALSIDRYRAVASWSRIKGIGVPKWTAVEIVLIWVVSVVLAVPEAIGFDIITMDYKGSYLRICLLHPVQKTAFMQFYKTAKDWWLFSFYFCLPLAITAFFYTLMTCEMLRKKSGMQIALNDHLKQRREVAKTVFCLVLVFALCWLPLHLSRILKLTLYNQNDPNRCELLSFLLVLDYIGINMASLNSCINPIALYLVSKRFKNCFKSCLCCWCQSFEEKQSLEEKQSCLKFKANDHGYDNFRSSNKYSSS
Kind of data set: Agonist activity at human recombinant ETB receptor expressed in CHOK1 cells assessed as induction of Ca2+ mobilization at 100 nM by fluorimetric method relative to control. It is filed as functional, cell-based. The settings on record: CHO-K1. The essentials: (§1)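 ETB functional assay run by Cerep in human recombinant CHO-k1 cells at 22 °C with fluorimetric read-out. Test solutions were 1, 10, 100 and 1000 nM. Agonist response is given as % of the control response to 100 nM endothelin-1. For antagonist mode, inhibition is given as % of the control endothelin-1 agonist response, with BQ-788 as reference antagonist.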

The target of data set [3] is T2, Endothelin-1 receptor (Homo sapiens) (UniProt P25101).
T2 sequence (whole entry): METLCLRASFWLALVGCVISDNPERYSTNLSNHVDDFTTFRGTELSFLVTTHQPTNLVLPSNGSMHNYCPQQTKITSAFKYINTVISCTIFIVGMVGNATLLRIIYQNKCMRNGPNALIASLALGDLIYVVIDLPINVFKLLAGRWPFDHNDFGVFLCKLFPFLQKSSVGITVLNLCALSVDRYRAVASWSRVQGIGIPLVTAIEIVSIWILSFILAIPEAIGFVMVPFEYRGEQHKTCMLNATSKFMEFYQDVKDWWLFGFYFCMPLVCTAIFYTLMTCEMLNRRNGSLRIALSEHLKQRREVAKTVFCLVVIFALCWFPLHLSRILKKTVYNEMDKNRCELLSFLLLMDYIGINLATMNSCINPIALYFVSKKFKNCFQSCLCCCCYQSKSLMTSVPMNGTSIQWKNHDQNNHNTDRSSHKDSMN
As to the kind of experiment: Antagonist activity at ETA receptor in human SKNMC cells assessed as inhibition of endothelin-1-mediated Ca2+ mobilization at 1 nM by fluorimetric method relative to control. Type of data set: functional, cell-based. The settings on record: SK-N-MC. The method, boiled down: (§2)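 ETA functional assay run by Cerep in human neuroblastoma SK-N-MC cells at 22 °C with fluorimetric read-out. Test solutions were 1, 10, 100 and 1000 nM. Agonist response is given as % of the control response to 100 nM endothelin-1. For antagonist mode, inhibition is given as % of the control endothelin-1 agonist response, with BQ-123 as reference antagonist.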
Background: Calcium flux is commonly read through the fluorescence of an indicator in the cells.

The nature of data set [4]: Retention time of the compound. Type of data set: physicochemical.
The target of data set [5] is T1, Endothelin receptor type B (Homo sapiens). Kind of data set: Agonist activity at human recombinant ETB receptor expressed in CHOK1 cells assessed as induction of Ca2+ mobilization at 10 nM by fluorimetric method relative to control. The settings on record: CHO-K1. It is filed as functional, cell-based. The method, boiled down: as §1
The nature of data set [6]: Metabolic stability in human liver microsomes assessed as parent compound remaining at 5 uM in presence of NADPH after 30 mins by LC-MS/MS analysis. Type of data set: ADME. To be noted: read-out: Stability. The method, boiled down:
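Pooled human liver microsomes in 100 mM potassium phosphate, pH 7.4, with test compound at 5 μM final. Reaction started with 1 mM NADPH (final) and run at 37 °C in a shaking water bath for 0, 15 and 30 min. Stopped with an equal volume of ice-cold acetonitrile containing 0.6 μM labetalol as internal standard. Protein was spun out and the supernatant analysed by LC-MS/MS. Blank had no compound.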

In data set [7] the target is T1, Endothelin receptor type B (Homo sapiens). As to the kind of experiment: Antagonist activity at human recombinant ETB expressed in CHOK1 cells assessed as inhibition of endothelin-1-mediated Ca2+ mobilization at 1 nM by fluorimetric method relative to control. It is filed as functional, cell-based. The settings on record: CHO-K1. The method, boiled down:
as §1

Data set [8] has as its target T2, Endothelin-1 receptor (Homo sapiens). As to the kind of experiment: Antagonist activity at ETA receptor in human SKNMC cells assessed as inhibition of endothelin-1-mediated Ca2+ mobilization at 10 nM by fluorimetric method relative to control. It is filed as functional, cell-based. To be noted: SK-N-MC. The essentials:
as §2

For data set [9] the target is unchanged. Kind of data set: Agonist activity at ETA receptor in human SKNMC cells assessed as induction of Ca2+ mobilization at 1 nM by fluorimetric method relative to control. Type of data set: functional, cell-based. To be noted: SK-N-MC. The method, boiled down:
as §2

For data set [10], the target named is Cytochrome P450 2D6 (Homo sapiens, UniProt P10635). Kind of data set: Drug metabolism assessed as human recombinant CYP2D6-mediated metabolite formation by measuring parent compound remaining at 5 uM in presence of NADPH after 30 mins by LC-MS/MS analysis. Type of data set: ADME. The settings on record: recombinant enzyme, 0.5 h. The essentials:
(§3)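 Substrate at 5 μM final in 100 mM potassium phosphate, pH 7.4, incubated with human liver microsomes or baculovirus-expressed recombinant CYP3A4, 2D6 or 2C9. Reaction started with 1 mM NADPH and run 0, 15 and 30 min at 37 °C. Stopped with ice-cold acetonitrile containing labetalol internal standard, then centrifuged. Supernatant analysed by LC-MS/MS on a C18 column at 40 °C. Blank was enzyme without substrate.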

Data set [11] has as its target T1, Endothelin receptor type B (Homo sapiens). As to the kind of experiment: Antagonist activity at human recombinant ETB expressed in CHOK1 cells assessed as inhibition of endothelin-1-mediated Ca2+ mobilization at 100 nM by fluorimetric method relative to control. Type of data set: functional, cell-based. To be noted: CHO-K1. The essentials: as §1
The target is the same in data set [12]. Kind of data set: Antagonist activity at human recombinant ETB expressed in CHOK1 cells assessed as inhibition of endothelin-1-mediated Ca2+ mobilization at 10 nM by fluorimetric method relative to control. It is filed as functional, cell-based. The settings on record: CHO-K1. The essentials:
as §1

Data set [13] has as its target T2, Endothelin-1 receptor (Homo sapiens). As to the kind of experiment: Agonist activity at ETA receptor in human SKNMC cells assessed as induction of Ca2+ mobilization at 100 nM by fluorimetric method relative to control. The settings on record: SK-N-MC. It is filed as functional, cell-based. The method, boiled down: as §2
In data set [14] the target is Cytochrome P450 3A4 (Homo sapiens, UniProt P08684). Kind of data set: Drug metabolism assessed as human recombinant CYP3A4-mediated metabolite formation by measuring parent compound remaining at 5 uM in presence of NADPH after 30 mins by LC-MS/MS analysis. To be noted: recombinant enzyme, 0.5 h. It is filed as ADME. The method, boiled down: as §3
Chain of Cytochrome P450 3A4 (P08684 whole entry): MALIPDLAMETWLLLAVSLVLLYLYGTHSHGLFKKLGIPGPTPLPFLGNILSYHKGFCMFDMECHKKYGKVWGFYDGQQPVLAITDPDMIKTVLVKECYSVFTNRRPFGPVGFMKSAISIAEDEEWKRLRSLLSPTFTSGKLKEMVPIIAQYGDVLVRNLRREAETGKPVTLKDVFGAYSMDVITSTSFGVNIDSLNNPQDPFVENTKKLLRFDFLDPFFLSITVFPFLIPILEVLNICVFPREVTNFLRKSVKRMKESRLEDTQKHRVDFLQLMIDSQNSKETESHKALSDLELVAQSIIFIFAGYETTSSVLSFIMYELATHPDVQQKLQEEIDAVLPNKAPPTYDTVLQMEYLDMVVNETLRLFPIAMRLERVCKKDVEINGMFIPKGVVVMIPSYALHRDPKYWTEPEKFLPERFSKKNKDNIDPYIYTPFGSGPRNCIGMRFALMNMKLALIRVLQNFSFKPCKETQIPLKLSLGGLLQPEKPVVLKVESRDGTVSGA
Data set [15] concerns the target T1, Endothelin receptor type B (Homo sapiens). As to the kind of experiment: Agonist activity at human recombinant ETB receptor expressed in CHOK1 cells assessed as induction of Ca2+ mobilization at 1 nM by fluorimetric method relative to control. It is filed as functional, cell-based. The settings on record: CHO-K1. The essentials: as §1
Data set [16] addresses T3, Endothelin-1 receptor (Homo sapiens, UniProt P25101).
T3 sequence (P25101 whole entry): T2 sequence (whole entry)
Kind of data set: Antagonist activity at ETA receptor in human SKNMC cells assessed as inhibition of endothelin-1-induced Ca2+ mobilization by fluorimetric method.

Chain of Cytochrome P450 2D6 (P10635 whole entry): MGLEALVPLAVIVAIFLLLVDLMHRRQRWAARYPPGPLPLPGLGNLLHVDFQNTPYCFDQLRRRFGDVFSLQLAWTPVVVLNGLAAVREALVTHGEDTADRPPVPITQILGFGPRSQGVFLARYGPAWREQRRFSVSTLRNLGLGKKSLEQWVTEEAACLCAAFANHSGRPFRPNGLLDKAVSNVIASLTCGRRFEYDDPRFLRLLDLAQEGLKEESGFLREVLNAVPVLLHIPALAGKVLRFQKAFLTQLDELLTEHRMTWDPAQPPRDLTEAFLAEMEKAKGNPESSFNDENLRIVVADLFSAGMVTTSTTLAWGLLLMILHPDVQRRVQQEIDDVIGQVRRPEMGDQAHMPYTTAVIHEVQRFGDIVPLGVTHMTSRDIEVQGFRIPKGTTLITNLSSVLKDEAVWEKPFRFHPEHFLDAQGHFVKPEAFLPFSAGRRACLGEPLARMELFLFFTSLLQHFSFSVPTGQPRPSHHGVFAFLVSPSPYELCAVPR

On to `COc1ccccc1Oc1c(NS(=O)(=O)c2ccc(C(OC)(C(F)(F)F)C(F)(F)F)cc2)nc(-c2ncccn2)nc1OCCO`, for which the IC50 at 24 h in [1] was 153 µM. Further, the Activity in [2], in [5], in data set [9], in [13] and in data set [15] was 0% in each case. Besides, the inhibition in data set [3] was -1%; in [7] it was 4%; in data set [8], 13%; in data set [11], 11%; in data set [12], 5%. In [4], this compound came in with a Retention_time of 5.48 min. The remaining at 0.5 h, 5 µM in data set [6] was found to be 73.9%. Also, the Stability in data set [10] is more than 99%; in data set [14] it was 19.2%. Besides, in [16], the IC50 was found to be 693 µM.
On to `COc1ccccc1Oc1c(NS(=O)(=O)c2ccc(C(F)(C(F)(F)F)C(F)(F)F)cc2)nc(-c2ncccn2)nc1OCCO`, for which, in data set [1], the IC50 at 24 h worked out at 159 µM. Further, the Activity in data set [2] is -1%; in [5], -1%; in [9], 0%; in [13] it was -1%; in data set [15], 0%. Further, the inhibition in data set [3] is -5%; in [7] it was -5%; in data set [8] it was 20%; in data set [11], 8%; in data set [12], 16%. Further, the Retention_time in data set [4] came out at 5.6 min. Besides, the remaining at 0.5 h, 5 µM in [6] was determined as 99%. The Stability in data set [10] is recorded as more than 99%; in data set [14], 16.3%. In data set [16], the IC50 was found to be 0.0754 µM.
